Experimental data taken from ChEMBL document CHEMBL1671769, “Tissue penetration and pharmacokinetics of tigecycline in diabetic patients with chronic wound infections described by using in vivo microdialysis” (Antimicrob Agents Chemother, 2010).
≈ marks a conversion by molar mass, not a printed value.

How the values were obtained:
[1] = Cmax in plasma of diabetic patient with chronic wound infection at […], iv loading dose followed by […], iv BID for 2 to 3 doses by microdialysis; format: ADME, organism-based; set-up: route intravenous; conditions: human
Summary of the method: (§1)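 Eight adult diabetic patients; IV 100 mg loading dose over 1 h via peripheral vein, then 50 mg over 1 h every 12 h for 2–3 further doses. Heparinized venous blood from contralateral arm at 0–12 h over a steady-state interval; plasma stored −80°C; HPLC (linear 0.05–5 μg/ml). Noncompartmental analysis: Cmax by inspection, log-linear trapezoidal AUC0-24, t1/2 = 0.693/λz (≥3 terminal points), […].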

[2] = Tmax in plasma of diabetic patient with chronic wound infection at […], iv loading dose followed by […], iv BID for 2 to 3 doses by microdialysis; format: ADME, organism-based; conditions: human; summary of the method: as §1
Plasma [3] = test: AUC (0 to 24 hrs) in plasma of diabetic patient with chronic wound infection at […], iv loading dose followed by […], iv BID for 2 to 3 doses by microdialysis; format: ADME, organism-based; set-up: time < 24 hr, route intravenous; conditions: human, in vivo; summary of the method: as §1
[4] = Terminal half life in plasma of diabetic patient with chronic wound infection at […], iv loading dose followed by […], iv BID for 2 to 3 doses by microdialysis; format: ADME, organism-based; conditions: human; summary of the method: as §1
Plasma [5] = test: Clearance at steady state in plasma of diabetic patient with chronic wound infection at […], iv loading dose followed by […], iv BID for 2 to 3 doses by microdialysis; format: ADME, organism-based; conditions: human, in vivo; summary of the method: as §1
[6] = Volume of distribution at steady state in plasma of diabetic patient with chronic wound infection at […], iv loading dose followed by […], iv BID for 2 to 3 doses by microdialysis; format: ADME, organism-based; conditions: human, read-out: Vdss; summary of the method: as §1
Plasma [7] = test: fCmax in plasma of diabetic patient with chronic wound infection at […], iv loading dose followed by […], iv BID for 2 to 3 doses by microdialysis; format: ADME, organism-based; conditions: human, in vivo
Summary of the method: (§2)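 Steady-state plasma after IV 100 mg loading then 50 mg every 12 h (1-h infusions) in diabetic patients. Total HPLC plasma levels converted to free using a polynomial fitted to ultrafiltration-derived percent unbound versus plasma concentration (y = y0 + a/x + b/x² + c/x³). Free-drug profiles analysed noncompartmentally; Cmax by visual inspection.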

[8] = fTmax in plasma of diabetic patient with chronic wound infection at […], iv loading dose followed by […], iv BID for 2 to 3 doses by microdialysis; format: ADME, organism-based; conditions: human; summary of the method: as §2
[9] = Cmax in wound interstitial fluid of diabetic patient with chronic wound infection at […], iv loading dose followed by […], iv BID for […] by microdialysis; format: ADME, organism-based; set-up: route intravenous; conditions: human
Summary of the method: (§3)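 Subcutaneous microdialysis probes (30 mm membrane, 20 kDa cutoff) placed before dosing, one within 10 cm of wound margin and one in uninfected thigh of the same limb. Patients given IV 100 mg load then 50 mg q12h.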

[10] = Tmax in wound interstitial fluid of diabetic patient with chronic wound infection at […], iv loading dose followed by […], iv BID for […] by microdialysis; format: ADME, organism-based; conditions: human; summary of the method: as §3
[11] = AUC (0 to 24 hrs) in wound interstitial fluid of diabetic patient with chronic wound infection at […], iv loading dose followed by […], iv BID for […] by microdialysis; format: ADME, organism-based; set-up: time < 24 hr, route intravenous; conditions: human; summary of the method: as §3
[12] = Terminal half life in wound interstitial fluid of diabetic patient with chronic wound infection at […], iv loading dose followed by […], iv BID for […] by microdialysis; format: ADME, organism-based; conditions: human; summary of the method: as §3
[13] = Cmax in thigh interstitial fluid of diabetic patient with chronic wound infection at […], iv loading dose followed by […], iv BID for […] by microdialysis; format: ADME, organism-based; set-up: route intravenous; conditions: human; summary of the method: as §3
[14] = Tmax in thigh interstitial fluid of diabetic patient with chronic wound infection at […], iv loading dose followed by […], iv BID for […] by microdialysis; format: ADME, organism-based; conditions: human; summary of the method: as §3
[15] = AUC (0 to 24 hrs) in thigh interstitial fluid of diabetic patient with chronic wound infection at […], iv loading dose followed by […], iv BID for […] by microdialysis; format: ADME, organism-based; set-up: time < 24 hr, route intravenous; conditions: human; summary of the method: as §3
[16] = Terminal half life in thigh interstitial fluid of diabetic patient with chronic wound infection at […], iv loading dose followed by […], iv BID for […] by microdialysis; format: ADME, organism-based; conditions: human; summary of the method: as §3
[17] = Drug penetration in wound interstitial fluid of diabetic patient with chronic wound infection at […], iv loading dose followed by […], iv BID for […] by microdialysis; format: ADME, organism-based; conditions: human, in vivo
Summary of the method: (§4)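 Tissue penetration is interstitial AUC0-24 (wound or thigh, microdialysis, recovery-corrected) divided by free plasma AUC0-24 × 100. Free plasma values come from the protein-binding polynomial applied to total concentrations. Sampling over a 12-h steady-state interval after IV 100 mg load then 50 mg q12h. Sites were compared by t test or Mann-Whitney.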

[18] = Drug penetration in thigh interstitial fluid of diabetic patient with chronic wound infection at […], iv BID for […] by microdialysis; format: ADME, organism-based; conditions: human, in vivo; summary of the method: as §4
[19] = Drug recovery in wound interstitial fluid of diabetic patient with chronic wound infection at […], iv loading dose followed by […], iv BID for 2 to 3 doses by microdialysis; format: ADME, organism-based; conditions: human, in vivo
Summary of the method: (§5)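 In vivo recovery by retrodialysis for each catheter after the final sampling. Perfusate was lactated Ringer's containing 500 μg/ml drug, perfused for 1 h at 2 μl/min. Recovery = 100 − (100 × Cdialysate/Cperfusate), measured by HPLC.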

[20] = Drug recovery in thigh interstitial fluid of diabetic patient with chronic wound infection at […], iv loading dose followed by […], iv BID for 2 to 3 doses by microdialysis; format: ADME, organism-based; conditions: human, in vivo; summary of the method: as §5
[21] = fAUC (0 to 24 hrs) to MIC for Staphylococcus aureus infected in thigh of ICR mouse; format: functional, Thigh muscle
[22] = Ratio of AUC (0 to 24 hrs) in patient with complicated skin and skin structure infections to MIC for Staphylococcus aureus; format: functional
Staphylococcus aureus = test: Antimicrobial activity against methicillin-resistant Staphylococcus aureus by CLSI method; format: functional
[23] = Ratio of AUC (0 to 24 hrs) in plasma diabetic patient with chronic wound infection to MIC for methicillin-resistant Staphylococcus aureus; format: functional
Summary of the method: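 Eight adult diabetic patients; tigecycline 100 mg IV over 1 h, then 50 mg over 1 h every 12 h for 2–3 more doses. Venous plasma was sampled over the 12-h steady-state interval and total drug measured by HPLC.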

[24] = Ratio of fAUC (0 to 24 hrs) in plasma of diabetic patient with chronic wound infection to MIC for methicillin-resistant Staphylococcus aureus; format: functional
Summary of the method: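 Same patients and IV regimen (100 mg load, then 50 mg q12h). Total plasma levels measured by HPLC over the 12-h steady-state interval were converted to free drug using a polynomial fit of ultrafiltration protein binding, measured in triplicate at 1, 6 and 12 h.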

[25] = Ratio of AUC (0 to 24 hrs) in thigh interstitial fluid of diabetic patient with chronic wound infection to MIC for methicillin-resistant Staphylococcus aureus; format: functional, Thigh muscle
[26] = Drug penetration in blister fluid of healthy human at […], iv loading dose followed by […], iv BID for 2 to 3 doses by microdialysis; format: ADME, organism-based; conditions: in vivo

CN(C)c1cc(NC(=O)CNC(C)(C)C)c(O)c2c1C[C@H]1C[C@H]3[C@H](N(C)C)C(O)=C(C(N)=O)C(=O)[C@@]3(O)C(O)=C1C2=O [TIGECYCLINE]
Cmax [1]: 420 ng/mL | Tmax [2]: 1.13 h | AUC (Plasma [3]): 3990 ng·h/mL | half-life [4]: 9.73 h | CLss (Plasma [5]): 4.67 mL/min/kg | Vd [6]: 3.95 L/kg | Cmax_unbound (Plasma [7]): 160 ng/mL | Tmax [8]: 1.13 h | Cmax [9]: 160 ng/mL | Tmax [10]: 4.38 h | AUC at 24 h [11]: 2600 ng·h/mL | half-life [12]: 24.9 h | Cmax [13]: 180 ng/mL | Tmax [14]: 3.38 h | AUC at 24 h [15]: 2520 ng·h/mL | half-life [16]: 16 h | Drug uptake [17]: 100% | Drug uptake [18]: 98.94% | Activity [19]: 57.03% | Activity [20]: 53.48% | fAUC/MIC [21]: 5.7 | RatioAUC/MIC [22]: 17.9 | MIC90 (Staphylococcus aureus): 0.12 µg/mL (≈ 0.205 µM) | RatioAUC/MIC [23]: 33.25 | RatioAUC/MIC [24]: 22.1 | RatioAUC/MIC [25]: 21 | Drug uptake [26]: 74%
